Source: ChEMBL document CHEMBL3526053, “Species-dependent uptake of glycylsarcosine but not oseltamivir in Pichia pastoris expressing the rat, mouse, and human intestinal peptide transporter PEPT1” (Drug Metab Dispos, 2012)

Legend:
Type in all cases: ADME
[1] = molecular target: T1, Solute carrier family 15 member 1 (Mus musculus, UniProt Q9JIP7); test: Drug uptake in Pichia pastoris GS115 expressing mouse recombinant PEPT1 at 5 uM after 30s by dual-channel liquid scintillation counting analysis in presence of acyclovir relative to control; conditions: 0.5 min
T1 sequence (Q9JIP7 whole entry): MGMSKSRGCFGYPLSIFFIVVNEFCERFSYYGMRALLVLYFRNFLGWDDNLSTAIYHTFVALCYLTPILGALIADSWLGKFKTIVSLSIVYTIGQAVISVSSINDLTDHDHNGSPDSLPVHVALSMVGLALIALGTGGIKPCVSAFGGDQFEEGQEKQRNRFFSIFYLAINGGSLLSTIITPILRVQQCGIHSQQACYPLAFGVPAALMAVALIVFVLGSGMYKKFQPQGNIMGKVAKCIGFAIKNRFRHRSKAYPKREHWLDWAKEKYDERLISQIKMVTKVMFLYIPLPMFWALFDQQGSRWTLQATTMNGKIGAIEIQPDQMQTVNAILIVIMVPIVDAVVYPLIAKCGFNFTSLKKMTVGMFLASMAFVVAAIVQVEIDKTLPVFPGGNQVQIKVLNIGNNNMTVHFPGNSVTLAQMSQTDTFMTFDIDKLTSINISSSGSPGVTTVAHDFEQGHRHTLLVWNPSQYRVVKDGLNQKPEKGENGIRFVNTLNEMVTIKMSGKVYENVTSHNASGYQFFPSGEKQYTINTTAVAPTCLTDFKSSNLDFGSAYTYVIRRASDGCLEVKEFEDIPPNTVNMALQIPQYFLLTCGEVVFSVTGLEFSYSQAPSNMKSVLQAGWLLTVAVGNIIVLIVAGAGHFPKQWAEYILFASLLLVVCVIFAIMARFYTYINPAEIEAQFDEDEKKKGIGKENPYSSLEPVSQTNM
Procedure, shortened: (§1)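 [3H]GlySar 5.0 µM final, 30-s uptake at 24°C in 100 mM potassium phosphate pH 6.5, with or without a potential inhibitor at 10 mM. Cells are methanol-induced transformants. Values are vector-subtracted and expressed as percent of buffer control. Mean ± SE (n=3). ANOVA with Dunnett's test.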

[2] = molecular target: T2, Solute carrier family 15 member 1 (Homo sapiens, UniProt P46059); test: Drug uptake in Pichia pastoris GS115 expressing human recombinant PEPT1 at 5 uM after 30s by dual-channel liquid scintillation counting analysis in presence of valacyclovir relative to control; conditions: 0.5 min; procedure, shortened: as §1
T2 sequence (P46059 whole entry): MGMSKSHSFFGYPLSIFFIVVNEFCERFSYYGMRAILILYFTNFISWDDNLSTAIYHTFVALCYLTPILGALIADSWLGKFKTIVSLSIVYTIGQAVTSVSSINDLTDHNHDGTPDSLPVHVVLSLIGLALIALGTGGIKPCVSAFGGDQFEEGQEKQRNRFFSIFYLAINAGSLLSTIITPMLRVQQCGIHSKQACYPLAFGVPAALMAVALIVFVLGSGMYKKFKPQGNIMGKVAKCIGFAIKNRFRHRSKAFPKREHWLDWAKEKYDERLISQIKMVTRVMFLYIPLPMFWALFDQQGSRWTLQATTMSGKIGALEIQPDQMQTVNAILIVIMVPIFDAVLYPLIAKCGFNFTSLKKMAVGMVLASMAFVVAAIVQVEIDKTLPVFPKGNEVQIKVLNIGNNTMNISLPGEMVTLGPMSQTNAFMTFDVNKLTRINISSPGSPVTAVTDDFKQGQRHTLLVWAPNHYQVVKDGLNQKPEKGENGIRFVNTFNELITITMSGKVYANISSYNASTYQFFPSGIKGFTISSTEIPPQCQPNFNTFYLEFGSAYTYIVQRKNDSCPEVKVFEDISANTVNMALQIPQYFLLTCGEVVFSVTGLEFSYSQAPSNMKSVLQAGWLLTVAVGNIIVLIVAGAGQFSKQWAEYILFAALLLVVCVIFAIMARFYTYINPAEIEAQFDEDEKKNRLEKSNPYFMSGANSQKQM

[3] = molecular target: T3, Solute carrier family 15 member 1 (Rattus norvegicus, UniProt P51574); test: Drug uptake in Pichia pastoris GS115 expressing rat recombinant PEPT1 at 5 uM after 30s by dual-channel liquid scintillation counting analysis in presence of cephalothin relative to control; conditions: 0.5 min
T3 sequence (P51574 whole entry): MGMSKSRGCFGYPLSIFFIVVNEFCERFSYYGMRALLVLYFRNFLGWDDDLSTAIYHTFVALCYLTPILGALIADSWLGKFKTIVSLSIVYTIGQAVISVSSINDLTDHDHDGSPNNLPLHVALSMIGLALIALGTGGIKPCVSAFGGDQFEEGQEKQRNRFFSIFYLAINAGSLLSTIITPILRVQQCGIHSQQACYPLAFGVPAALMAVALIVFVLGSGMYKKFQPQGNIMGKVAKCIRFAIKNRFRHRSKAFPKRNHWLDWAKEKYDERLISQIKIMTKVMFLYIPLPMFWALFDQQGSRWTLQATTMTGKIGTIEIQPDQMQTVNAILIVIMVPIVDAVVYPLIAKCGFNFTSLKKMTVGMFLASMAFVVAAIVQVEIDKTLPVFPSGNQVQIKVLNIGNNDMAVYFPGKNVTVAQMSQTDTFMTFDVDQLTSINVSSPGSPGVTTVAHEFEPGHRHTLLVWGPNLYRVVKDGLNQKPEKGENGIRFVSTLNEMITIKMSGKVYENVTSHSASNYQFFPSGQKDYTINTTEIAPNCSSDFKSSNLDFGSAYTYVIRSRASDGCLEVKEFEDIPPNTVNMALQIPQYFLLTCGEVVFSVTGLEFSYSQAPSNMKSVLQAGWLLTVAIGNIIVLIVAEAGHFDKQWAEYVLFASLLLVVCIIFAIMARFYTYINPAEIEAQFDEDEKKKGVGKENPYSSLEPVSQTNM
Procedure, shortened: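 Rat PEPT1 (pPIC3.5K-rPept1) in GS115 His+Mut+ transformant, methanol-induced 20-24 hr in BMMY at 30°C, washed into 100 mM potassium phosphate pH 6.5. [3H]GlySar final 5.0 µM with inhibitor at 10 mM, 30 sec at 24°C. Counts taken by liquid scintillation after 24 hr standing. Values are vector-subtracted and given as % of buffer control. Mean ± SE, n=3.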

[4] = molecular target: T1, Solute carrier family 15 member 1; test: Drug uptake in Pichia pastoris GS115 expressing mouse recombinant PEPT1 at 5 uM after 30s by dual-channel liquid scintillation counting analysis in presence of elacridar relative to control; conditions: 0.5 min; procedure, shortened: as §1
[5] = molecular target: T3, Solute carrier family 15 member 1; test: Drug uptake in Pichia pastoris GS115 expressing rat recombinant PEPT1 at 5 uM after 30s by dual-channel liquid scintillation counting analysis relative to control; conditions: 0.5 min
Procedure, shortened: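 Rat PEPT1 and vector-only (pPIC3.5K) GS115 yeast, methanol-induced 20-24 hr. Cells were washed and concentrated tenfold in 100 mM phosphate buffer pH 6.5. [3H]GlySar or [14C]oseltamivir final 5.0 µM, 24°C, 30 sec and 5 min. Nonspecific binding was measured at 0°C and zero time. Uptake is given as pmol/OD600 by scintillation counting. Mean ± SE, n=6.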

[6] = molecular target: T1, Solute carrier family 15 member 1; test: Drug uptake in Pichia pastoris GS115 expressing mouse recombinant PEPT1 at 5 uM after 30s by dual-channel liquid scintillation counting analysis in presence of glycine relative to control; conditions: in vivo, 0.5 min; procedure, shortened: as §1

Q: `[3H]C(C(=O)O)N(C)C(=O)CN` (stereo unspecified) was tested. Which Drug uptake [1] did it give?
A: Its Drug uptake is 99.8%.

Q: What about the Drug uptake [2] of the same compound?
A: The Drug uptake was 3.5%.

Q: And the Drug uptake [3]?
A: Its Drug uptake is 119%.

Q: What about the Drug uptake [4] of the same compound?
A: The Drug uptake was 89.3%.

Q: And the Drug uptake [5]?
A: The Drug uptake was 100%.

Q: What about the Drug uptake [6] of the same compound?
A: Its Drug uptake is 104%.
